From ChEMBL document CHEMBL1138753, “Synthesis and biological activity of analogues of the antimicrotubule agent N,beta,beta-trimethyl-L-phenylalanyl-N(1)-[(1S,2E)-3-carboxy-1-isopropylbut-2-enyl]- N(1),3-dimethyl-L-valinamide (HTI-286)” (J Med Chem, 2004)

Key:
Tubulin beta-1 chain [1] = target: T1, Tubulin beta-1 chain (Homo sapiens, UniProt Q9H4B7); experiment: Percent inhibition of tubulin polymerization at 0.3 uM concentration; assay type: functional
[2] = Concentration required to inhibit tumor cell growth in KB-3-1 cells; assay type: functional, cell-based, Homo sapiens; conditions: Homo sapiens, KB 3-1
Method in brief: (§1)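 Cytotoxicity was measured in paclitaxel-sensitive KB-3-1 cells and in KB-8-5 and KB-V1 cells, which express moderate and high P-glycoprotein respectively. Result is the average IC50 (nM) ± SEM; SEM is omitted where it is below 10% of the average.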

KB [3] = experiment: Concentration required to inhibit tumor cell growth in KB-8-5 cells; assay type: functional, cell-based, Homo sapiens; conditions: Homo sapiens, KB; method in brief: as §1
KB [4] = experiment: Concentration required to inhibit tumor cell growth in KB-V1 cells; assay type: functional, cell-based; conditions: Homo sapiens; method in brief: as §1
Tubulin beta-1 chain [5] = target: T1, Tubulin beta-1 chain; experiment: Binding affinity towards tubulin
Mus musculus [6] = experiment: Minimum effective dose was evaluated in lox melanoma human tumor graft model in athymic mice when administered intravenously; conditions: iv, read-out: MED
Mus musculus [7] = experiment: Minimum tolerated dose was evaluated in lox melanoma human tumor graft model in athymic mice when administered intravenously
[8] = Inhibitory concentration against S1 cells was evaluated; assay type: functional, cell-based
Method in brief: (§2)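 Cytotoxicity panel covered tumor lines differing in P-glycoprotein expression. Lox melanoma and KM20 have none; NCI-H1299, HCT-15 and S1 express it. Result is the average IC50 (nM) ± SEM.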

LOX IMVI = experiment: Inhibitory concentration against Lox melanoma cells; assay type: functional, cell-based; conditions: Homo sapiens; method in brief: as §2
NCI-H1299 = experiment: Inhibitory concentration against NCI-H1299 cells was evaluated; assay type: functional, cell-based; conditions: Homo sapiens; method in brief: as §2
[9] = Inhibitory concentration against KM20 cells was evaluated; assay type: functional, cell-based, Homo sapiens; method in brief: as §2
HCT-15 = experiment: Inhibitory concentration against HCT-15 cells was evaluated; assay type: functional, cell-based; conditions: Homo sapiens; method in brief: as §2
Tubulin beta-1 chain [10] = target: T1, Tubulin beta-1 chain; experiment: Binding affinity towards tubulin; e = no evidence for binding
KB 3-1 = experiment: Inhibitory concentration against KB-3-1 cells was evaluated; assay type: functional, cell-based; conditions: Homo sapiens
Method in brief: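 Cytotoxicity was measured in paclitaxel-sensitive KB-3-1 human carcinoma cells. The value is the average IC50 in nM ± SEM; where no SEM is given, it is under 10% of the average.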

Tubulin beta-1 chain [11] = target: T1, Tubulin beta-1 chain; experiment: Binding affinity towards tubulin; d = weak binding

T1 sequence (Q9H4B7 whole entry): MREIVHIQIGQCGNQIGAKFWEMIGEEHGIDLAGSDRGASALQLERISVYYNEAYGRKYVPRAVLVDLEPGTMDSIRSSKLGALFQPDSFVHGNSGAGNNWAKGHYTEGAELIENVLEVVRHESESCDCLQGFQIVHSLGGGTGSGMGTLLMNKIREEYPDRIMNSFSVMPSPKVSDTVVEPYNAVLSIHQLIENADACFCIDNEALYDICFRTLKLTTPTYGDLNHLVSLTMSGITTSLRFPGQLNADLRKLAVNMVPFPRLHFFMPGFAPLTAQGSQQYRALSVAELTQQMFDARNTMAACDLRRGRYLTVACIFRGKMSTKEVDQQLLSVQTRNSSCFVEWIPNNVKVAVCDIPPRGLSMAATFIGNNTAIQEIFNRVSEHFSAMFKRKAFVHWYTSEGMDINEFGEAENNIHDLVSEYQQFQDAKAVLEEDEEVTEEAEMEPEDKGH

| Structure (SMILES) | inhibition (Tubulin beta-1 chain [1]) [%] | IC50 [2] [µM] | IC50 (KB [3]) [µM] | IC50 (KB [4]) [µM] | Kd (Tubulin beta-1 chain [5]) [µM] | minimal effective dose (Mus musculus [6]) [mg/kg] | MTD (Mus musculus [7]) [mg/kg] | IC50 [8] [µM] | IC50 (LOX IMVI) [µM] | IC50 (NCI-H1299) [µM] | IC50 [9] [µM] | IC50 (HCT-15) [µM] | Kd (Tubulin beta-1 chain [10]) | IC50 (KB 3-1) [µM] | Kd (Tubulin beta-1 chain [11]) |
| --- | --- | --- | --- | --- | --- | --- | --- | --- | --- | --- | --- | --- | --- | --- | --- |
| CN[C@H](C(=O)N[C@H](C(=O)N(C)[C@H](/C=C(\C)C(=O)O)C(C)C)C(C)(C)C)C(C)(C)C1CCCCC1 | 93 | 0.0039 | 0.0057 | 0.155 | 1.2 | 1 | – | – | – | – | – | – | – | – | – |
| CN[C@H](C(=O)N[C@H](C(=O)N(C)[C@H](/C=C(\C)C(=O)N1CCOCC1)C(C)C)C(C)(C)C)C(C)(C)c1ccccc1 | 69 | 0.042 | 0.075 | 1.19 | – | 3 | – | – | – | – | – | – | – | – | – |
| CN[C@H](C(=O)N[C@H](C(=O)N(C)[C@H](/C=C(\C)C(=O)O)C(C)C)C(C)C)C(C)(C)c1ccccc1 | 78 | 0.0052 | 0.011 | 0.288 | – | 0.7 | >3 | – | – | – | – | – | – | – | – |
| CN[C@H](C(=O)N[C@H](C(=O)N(C)[C@H](/C=C(\C)C(=O)O)C(C)C)C(C)(C)C)C(C)(C)c1ccccc1 [TALTOBULIN] | 88 | – | – | 0.0774 | 0.26 | 0.2 | 1.6 | 0.0037 | 0.0014 | 0.0068 | 0.0018 | 0.0042 | – | – | – |
| C/C(=C\[C@H](C(C)C)N(C)C(=O)[C@@H](NC(=O)[C@@H](N(C)CCO)C(C)(C)c1ccccc1)C(C)(C)C)C(=O)O | 72 | 0.045 | 0.062 | > 3 | 1 | – | – | – | – | – | – | – | – | – | – |
| CN[C@H](C(=O)N[C@H](C(=O)N[C@H](/C=C(\C)C(=O)O)C(C)C)C(C)(C)C)C(C)(C)c1ccccc1 | 79 | 0.043 | 0.13 | > 3 | – | – | – | – | 0.023 | 0.054 | – | 0.204 | – | – | – |
| C/C(=C\[C@H](C(C)C)N(C)C(=O)[C@@H](NC(=O)[C@@H](C)C(C)(C)c1ccccc1)C(C)(C)C)C(=O)O | 94 | 0.561 | 0.639 | > 3 | – | – | – | – | 1.38 | 1.07 | – | 1.2 | No evidence for binding | – | – |
| CN[C@H](C(=O)N[C@H](C(=O)N(C)[C@H](/C=C(\C)C(=O)O)C(C)C)C(C)(C)SC)C(C)(C)c1ccccc1 | 76 | 0.0027 | 0.0071 | 0.303 | 0.7 | 0.5 | – | – | 0.003 | 0.0158 | 0.006 | 0.0186 | – | – | – |
| CC(=O)O[C@H]1C(=O)[C@@]2(C)[C@H]([C@H](OC(=O)c3ccccc3)[C@]3(O)C[C@H](OC(=O)[C@H](O)[C@@H](NC(=O)c4ccccc4)c4ccccc4)C(C)=C1C3(C)C)[C@]1(OC(C)=O)CO[C@@H]1C[C@@H]2O [PACLITAXEL] | – | – | – | – | – | – | – | 0.092 | 0.0173 | 0.0377 | 0.0089 | 0.438 | – | 0.0039 | – |
| CN[C@H](C(=O)N[C@H](C(=O)N(C)[C@H](/C=C(\C)C(=O)O)C(C)C)C(C)(C)C)C(C)(C)c1ccc(OC)cc1 | 91 | 0.0014 | 0.0041 | 0.143 | 0.7 | 0.1 | 1.6 | 0.0073 | 0.0011 | 0.01 | – | 0.0069 | – | – | – |
| CN[C@H](C(=O)N[C@H](C(=O)N(C)[C@H](C[C@@H](C)C(=O)O)C(C)C)C(C)(C)C)C(C)(C)c1ccccc1 | 99 | 0.0085 | 0.0191 | 1.32 | 4 | – | – | – | – | – | – | – | – | – | – |
| C/C(=C\[C@H](C(C)C)N(C)C(=O)[C@@H](NC(=O)[C@@H](N(C)C)C(C)(C)c1ccccc1)C(C)(C)C)C(=O)O | 93 | 0.0016 | 0.0037 | 0.116 | – | 1 | – | – | – | – | – | – | – | – | – |
| CN[C@H](C(=O)N[C@H](C(=O)N(C)[C@H](/C=C(\C)C(=O)N1CCN(C)CC1)C(C)C)C(C)(C)C)C(C)(C)c1ccccc1 | 69 | 0.033 | 0.06 | 2.33 | – | 3 | 15 | – | – | – | – | – | – | – | – |
| CC/C(=C\[C@H](C(C)C)N(C)C(=O)[C@@H](NC(=O)[C@@H](NC)C(C)(C)c1ccccc1)C(C)(C)C)C(=O)O | 83 | 0.0054 | 0.014 | 0.513 | – | 2 | – | – | 0.0063 | 0.0193 | 0.0066 | 0.0208 | – | – | – |
| CNC(=O)/C(C)=C/[C@H](C(C)C)N(C)C(=O)[C@@H](NC(=O)[C@@H](NC)C(C)(C)c1ccccc1)C(C)(C)C | 78 | 0.068 | 0.129 | 1.59 | – | – | – | 0.657 | – | 0.09 | – | 0.0255 | – | – | – |
| CCCC[C@@H](/C=C(\C)C(=O)O)N(C)C(=O)[C@@H](NC(=O)[C@@H](NC)C(C)(C)c1ccccc1)C(C)(C)C | 52 | 0.036 | 0.078 | > 3 | – | – | – | – | – | 0.268 | 0.053 | – | – | – | – |
| CN[C@@H](C(=O)N[C@H](C(=O)N(C)[C@H](/C=C(\C)C(=O)O)C(C)C)C(C)(C)C)C(C)(C)c1ccccc1 (single isomer, unassigned) | 91 | 0.028 | 0.039 | 0.879 | – | – | – | – | 0.037 | 0.079 | – | 0.058 | – | – | Weak binding |
| CCOC(=O)/C(C)=C/[C@H](C(C)C)N(C)C(=O)[C@@H](NC(=O)[C@@H](NC)C(C)(C)c1ccccc1)C(C)(C)C | 97 | 0.034 | 0.499 | 1.87 | 4 | 0.4 | – | – | 0.0139 | 0.1 | – | 0.575 | – | – | – |
| CN[C@H](C(=O)N[C@H](C(=O)N(C)[C@H](/C=C(\C)C(=O)NO)C(C)C)C(C)(C)C)C(C)(C)c1ccccc1 | 75 | 0.039 | 0.227 | > 3 | – | – | – | – | – | – | – | – | – | – | – |
| C/C(=C\[C@H](C(C)C)N(C)C(=O)[C@@H](NC(=O)[C@@H](N1CCCC1)C(C)(C)c1ccccc1)C(C)(C)C)C(=O)O | 83 | 0.075 | 0.158 | > 3 | – | – | – | – | – | – | – | – | – | – | – |
| C/C(=C\[C@H](C(C)C)N(C)C(=O)[C@@H](NC(=O)[C@@H](NCc1ccccc1)C(C)(C)c1ccccc1)C(C)(C)C)C(=O)O | 55 | 1.79 | 1.88 | > 3 | – | – | – | – | – | – | – | – | – | – | – |
| CN[C@@H](Cc1ccccc1)C(=O)N[C@H](C(=O)N(C)[C@H](/C=C(\C)C(=O)O)C(C)C)C(C)(C)C | 66 | 0.603 | 0.646 | > 3 | – | – | – | – | – | – | – | – | – | – | – |
| C/C(=C\[C@H](C(C)C)N(C)C(=O)[C@@H](NC(=O)CC(C)(C)c1ccccc1)C(C)(C)C)C(=O)O | 21 | > 3 | > 3 | > 3 | – | – | – | – | – | – | – | – | – | – | – |
| CN[C@H](C(=O)N[C@H](C(=O)N(C)[C@@H](/C=C(\C)C(=O)O)C(C)C)C(C)(C)C)C(C)(C)c1ccccc1 (single isomer, unassigned) | 0 | 0.605 | 1.65 | > 3 | – | – | – | – | – | – | – | – | – | – | – |
| CN[C@H](C(=O)N[C@H](C(=O)N(C)[C@H](/C=C(\C)C(=O)O)C(C)C)C(C)(C)C)[C@@H](C)c1ccccc1 | 84 | 0.207 | 0.414 | > 3 | – | – | – | – | – | – | – | – | – | – | – |
